Most compounds without a hit are left out; they make up all but 4.1% or so of the library.
Dynein transport: blocks dynein driven cargo transport along microtubules. 3617.4 mouse cells, GR-EGFP nuclear translocation imaging; test concentration mostly 20 µM; stimulated with dexamethasone, 1 µM; stronger effect = lower value. z-score, hits read low. 220,000 compounds, 0.47% hits;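 active means plate z-score of nuclear minus cytoplasmic receptor signal below a set negative limit, without overly bright fluorescence or cell loss, cut at about -3.5 in these data, passing the limit was not always enough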;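 further: z-score of nuclear minus cytoplasmic ring GR-EGFP intensity difference per well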
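Medium: Induction medium lacking tetracycline, stripped serum | Probe or stimulus: 1.0 µM final dexamethasone stimulus | Schedule: 48 h induction, then 1 h compound, then 30 min agonist, 37 °C | Signal: Automated 10x imaging of fixed Hoechst-stained cells | Evaluation: Per-cell GR-EGFP intensity, nucleus versus surrounding cytoplasmic ring, well-averaged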
Autophagy HCS: autophagy modulation, high-content screen; MEF GFP-LC3 puncta imaging; test concentration mostly 10 µM; calls only at 10 µM (by protocol); 190,000 compounds, 0.98% hits; AID 463193;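 active means percentage of spot-positive cells more than 3 SD above its plate mean, without a fluorescence outlier flag or 80% toxicity; inconclusive means no clear call, values can overlap the other calls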;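 further: spot-positive cell cutoff set from DMSO-treated cells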
ROMK primary: modulates human ROMK potassium channel activity. Tet-inducible ROMK, thallium flux fluorescence; actives lie on both sides. B-score at 10 µM. 130,000 compounds, 2% hits;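 active means signal ratio slope over the read window, or its plate-corrected B-score, at least 3 SD from the plate mean, either direction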;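 further: B-score of the F/F0 ratio slope over 7 to 12 s after thallium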
Redox H2O2 prof: compounds producing H2O2 with reducing agent – biochemical, NIH compound library profiling, artefact control for MLSCN library redox annotation, primary screen; 200,000 compounds, 0.03% hits; DTT-dependent redox cycling H2O2, phenol red/HRP absorbance; 100% = 100 µM peroxide control, 0% = buffer; AID 878; activation, % at 10 µM;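 active means activation of at least 50% relative to the plate's high and low controls in the primary single-dose screen; inactive means activation below 50%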;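 further: compound incubated with DTT at 0.8 mM final as the reducing agent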
KCC2 mod: modulates chloride dependent transport by human KCC2; Q9H2X9; B-score of Tl+ flux slope (higher = more flux/activation; lower = inhibition) at 10 µM; KCC2 cells, thallium flux FluoZin-2 fluorescence; 190,000 compounds, 2.2% hits;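 active means thallium flux slope and its plate-corrected score both differing from the plate sample mean at a set confidence after two filtering rounds, in either direction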;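 further: slope of fluorescence scaled to starting intensity during 10 to 20 s after thallium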
Target sequence (Q9H2X9 whole entry, looked up): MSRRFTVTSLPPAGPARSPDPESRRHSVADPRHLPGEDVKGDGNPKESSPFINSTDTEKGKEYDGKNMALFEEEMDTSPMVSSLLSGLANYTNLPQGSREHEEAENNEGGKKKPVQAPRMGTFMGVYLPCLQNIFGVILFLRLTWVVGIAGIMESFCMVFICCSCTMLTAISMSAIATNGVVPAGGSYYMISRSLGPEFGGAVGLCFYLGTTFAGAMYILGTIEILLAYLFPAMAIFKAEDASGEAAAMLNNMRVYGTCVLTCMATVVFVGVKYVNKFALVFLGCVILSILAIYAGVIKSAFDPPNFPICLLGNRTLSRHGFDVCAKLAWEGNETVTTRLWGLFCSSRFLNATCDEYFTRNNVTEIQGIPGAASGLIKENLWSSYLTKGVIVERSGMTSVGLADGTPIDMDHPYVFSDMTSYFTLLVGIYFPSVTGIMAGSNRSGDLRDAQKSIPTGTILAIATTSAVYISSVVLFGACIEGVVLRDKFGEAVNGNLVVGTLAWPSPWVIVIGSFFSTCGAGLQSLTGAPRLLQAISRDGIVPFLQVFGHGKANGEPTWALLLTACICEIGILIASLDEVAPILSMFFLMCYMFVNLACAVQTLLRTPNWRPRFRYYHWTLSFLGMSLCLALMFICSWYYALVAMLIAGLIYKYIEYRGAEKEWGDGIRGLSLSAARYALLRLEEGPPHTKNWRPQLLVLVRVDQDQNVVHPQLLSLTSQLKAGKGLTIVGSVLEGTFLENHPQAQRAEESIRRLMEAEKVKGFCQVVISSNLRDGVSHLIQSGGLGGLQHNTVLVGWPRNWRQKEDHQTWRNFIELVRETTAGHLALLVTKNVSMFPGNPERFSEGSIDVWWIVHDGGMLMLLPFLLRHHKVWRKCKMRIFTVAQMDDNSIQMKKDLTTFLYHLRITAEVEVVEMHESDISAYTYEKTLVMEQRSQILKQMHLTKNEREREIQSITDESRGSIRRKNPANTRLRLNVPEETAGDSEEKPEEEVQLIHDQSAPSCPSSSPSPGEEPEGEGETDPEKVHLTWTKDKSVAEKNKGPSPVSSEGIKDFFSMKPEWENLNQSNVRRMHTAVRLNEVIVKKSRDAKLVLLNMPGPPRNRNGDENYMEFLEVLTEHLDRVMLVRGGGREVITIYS
KCC2 secondary: KCC2 (human) modulation, secondary assay; shares compounds with KCC2 mod; normalised thallium flux (F/F0 slope) at 10 µM; AID 1713; 3,700 compounds, 15% hits; HEK293-KCC2, thallium flux, FluoZin2 fluorescence; stronger effect = higher value;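 active means thallium flux slope above the same plate's solvent-only control mean plus 3 SD; inconclusive means the two replicate wells disagree; inactive means no significant difference from solvent-only control wells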
KCC2 bumet counter: thallium flux despite bumetanide block in KCC2 cells, secondary assay 3 | 3,700 compounds, 49% hits | normalized thallium flux at 10 µM | shares compounds with KCC2 mod | HEK293-KCC2 + bumetanide/ouabain, thallium flux FluoZin2; stronger effect = higher value;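 active means thallium entry rate above the same plate's blocked-transporter control wells by more than 3 SD; inconclusive means the two repeat wells disagree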;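 further: raw slope of fluorescence over initial fluorescence between 10 and 20 s after thallium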
KCC2 sec2: KCC2 (human) modulation, second secondary assay | shares compounds with KCC2 mod | HEK293-KCC2, thallium flux FluoZin2 fluorescence; actives lie on both sides; F/F0 rise rate, 10–20 s post-thallium | normalized thallium flux at 10 µM | 3,700 compounds, 23% hits;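 active means thallium flux slope more than 3 SD above or below the plate's solvent-only control mean, mostly below; inconclusive means the two repeat wells disagreed; inactive means no significant shift from solvent-only controls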;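 further: raw slope with 0.1% DMSO as baseline and bumetanide as block control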
HEK293 Tl flux: counter-screen for KCC2 modulators: effect in parental HEK293 cells. shares compounds with KCC2 mod. 3,700 compounds, 46% hits. AID 1716. thallium flux rate (normalised fluorescence) at 10 µM. thallium flux FluoZin2, ouabain; baseline-ratio fluorescence slope, 10–20 s after thallium;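 active means thallium flux rate significantly above the same plate's solvent-only control wells, beyond their mean plus 3 SD; inconclusive means the two replicate wells gave conflicting results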
KCC2 ouabain: confirmation of human KCC2 modulators with ouabain. HEK293-KCC2, thallium flux FluoZin2 fluorescence; bidirectional: low = inhibitor, high = activator. 3,700 compounds, 48% hits. AID 1717. shares compounds with KCC2 mod. raw Tl+ flux slope (below DMSO = inhibition, above = activation) at 10 µM;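 active means thallium flux slope beyond 3 SD from same-plate DMSO control mean in most replicates, usually higher, sometimes lower; inconclusive means repeat tests gave conflicting results; inactive means no significant difference from controls in most replicates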;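 further: slope of initial-normalized fluorescence between seconds 10 and 20 after thallium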
HEK counter2: counter-screen for KCC2 modulators: effect in parental HEK293 cells | shares compounds with KCC2 mod | thallium flux FluoZin-2 fluorescence slope | thallium flux slope at 10 µM | 3,700 compounds, 33% hits | AID 1718;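 active means thallium flux slope above the same plate's solvent-control mean plus 3 SD in both duplicate wells; inconclusive means duplicate wells that disagreed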;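 further: run without ouabain in cells lacking the KCC2 cotransporter; slope of fluorescence scaled to its starting value between 10 and 20 s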
* hit, by the source's call; i = inactive; ? = inconclusive; nt = no result given.

SMILES	Dynein transport	Autophagy HCS	ROMK primary	Redox H2O2 prof	KCC2 mod	KCC2 secondary	KCC2 bumet counter	KCC2 sec2	HEK293 Tl flux	KCC2 ouabain	HEK counter2
CCN1C(c2ccc(F)cc2)=CS/C1=C(\C#N)c1nnc2n1-c1ccccc1SC2	1.2	i	nt	0	-5.1*	0.0084	0.0048	0.034	0.0078	0.015*	0.012
CCCc1nnc(SCC(=O)N2CCOCC2)n1CC1CCCO1 (stereo unspecified)	0.078	i	nt	0	0.46	nt	nt	nt	nt	nt	nt
O=C(CN1CCN(C(=O)c2ccco2)CC1)Nc1cccc([N+](=O)[O-])c1	-0.31	i	-0.28	-1	0.19	nt	nt	nt	nt	nt	nt
COc1ccccc1NC(=O)c1cc2c(s1)-c1ccccc1S(=O)(=O)C2	-1.1	nt	1.5	nt	0.019	nt	nt	nt	nt	nt	nt
CCOC(=O)CSc1nc2ccccc2c(=O)n1CCCCCC(=O)NCc1ccco1	1.9	i	nt	0	-4.1*	0.0084	?	0.033	0.007	0.022	0.011
c1ccc(CSc2nnc(-c3ccco3)n2Cc2ccco2)cc1	0.24	i	-1	0	nt	0.0056	?	0.026*	0.0051*	0.014*	0.0086*
Cc1ccc2nc(NC(=S)NC(=O)c3ccco3)sc2c1	0.34	i	1.1	0	64*	0.024*	0.15*	0.057*	0.084*	0.076*	0.042*
Cc1nnc2n(-c3ccccc3)c(=O)c3c4c(sc3n12)COC(C(C)C)C4 (stereo unspecified)	1.3	i	0.029	0	0.66	nt	nt	nt	nt	nt	nt
CC(=O)c1nc2ccccc2n1S(=O)(=O)c1ccc(C)cc1	-0.46	i	-0.45	2	5.6*	0.011	?	0.029	0.0076	0.018	0.01
Cc1ccc(NS(=O)(=O)c2ccc(C(=O)OCC(=O)NCC3CCCO3)cc2)cc1 (stereo unspecified)	0.94	i	-0.71	-2	-0.27	nt	nt	nt	nt	nt	nt
CCC(=O)Nc1ccc(N2CCCCC2)cc1	-0.58	i	0.47	0	-0.21	nt	nt	nt	nt	nt	nt
Cc1cccc(C=Nc2ccccc2C(N)=O)c1	0.14	i	2.7	0	-4.7*	0.005	0.0048	0.03	0.0074	0.018	0.011
O=C(CNCC1CCCO1)Nc1ccc([N+](=O)[O-])cc1C(=O)Nc1ccccc1F (stereo unspecified)	1.6	i	0.15	-2	-0.33	nt	nt	nt	nt	nt	nt
C=CCn1c(O)c(N=NC(=S)Nc2cccc(C)c2)c2ccccc21	-0.6	i	1.5	0	82*	0.0063	0.084*	0.057*	0.029*	0.063*	0.023*
COc1ccc(CCCc2nnc(SCc3nc4ccccc4c(=O)[nH]3)n2C)c(C)c1	1.5	nt	nt	nt	-0.95	nt	nt	nt	nt	nt	nt
COC(=O)c1ccc(C(C(=O)NCc2ccccc2)N(Cc2cccs2)C(=O)c2cnccn2)cc1 (stereo unspecified)	-0.9	i	nt	2	nt	0.0093	0.0059	0.033	0.0085	0.02	0.011
COc1ccc(N2CCN(Cc3nc4scc(-c5cccs5)c4c(=O)[nH]3)CC2)cc1	-0.15	i	0.78	0	-0.43	nt	nt	nt	nt	nt	nt
COc1cccc(CNc2cc(CSc3ccc(Cl)cc3)nc(C)n2)c1	0.068	i	-1.1	0	nt	0.0074	0.0032*	0.03	?	0.018	0.0094
Nc1cc(Nc2ccc(Br)cc2)nc(N)n1	0.13	nt	-0.8	nt	-1.3	nt	nt	nt	nt	nt	nt
Cc1ccc(/C=N/n2c(-c3ccncc3)n[nH]c2=S)cc1	0.33	i	nt	0	0.8	nt	nt	nt	nt	nt	nt
Cc1nn(-c2ccccc2)c(C)c1/C=N/n1c(-c2ccccc2Br)n[nH]c1=S	-1.1	nt	nt	nt	10*	0.0064	0.042*	0.031	0.011*	?	?
C=CCn1c(C)cc(C(=O)COC(=O)/C=C/c2cccc(OC)c2)c1C	0.72	i	0.59	-10	nt	nt	nt	nt	nt	nt	nt
O=[N+]([O-])c1c(NCCCO)cc(N2CCN(Cc3ccc4c(c3)OCO4)CC2)c2nonc12	0.065	i	-3	0	-1.4	nt	nt	nt	nt	nt	nt
Cc1cc(Cl)c(S(=O)(=O)N2CCN(c3ccc(F)cc3)CC2)cc1OCC(N)=O	-0.31	i	nt	0	1.6	nt	nt	nt	nt	nt	nt
O=C(O)CCn1c(SCc2cccc3ccccc23)nc2ccccc21	-0.00072	i	-0.93	7	-8.7*	?	0.0065	0.022*	0.0066	0.016*	0.0097
SMILES	Dynein transport	Autophagy HCS	ROMK primary	Redox H2O2 prof	KCC2 mod	KCC2 secondary	KCC2 bumet counter	KCC2 sec2	HEK293 Tl flux	KCC2 ouabain	HEK counter2
S=c1[nH]nc(-c2ccccc2)n1/N=C/c1cccs1	-0.099	i	nt	-1	nt	0.0056	0.04*	0.043*	0.025*	0.037*	0.027*
CCc1nc(NCc2ccco2)c2oc3ccccc3c2n1	-0.69	i	nt	0	-2.8	nt	nt	nt	nt	nt	nt
Cc1c(C(=O)C(=O)NCC2CCCO2)c2ccccc2n1C (stereo unspecified)	0.2	i	-0.37	-1	0.66	nt	nt	nt	nt	nt	nt
CC1=CC(C)(C)n2c(O)c(N=N)c3c(C)ccc1c32	-0.55	nt	nt	nt	1.4	nt	nt	nt	nt	nt	nt
Cc1cc(Cl)ccc1NC(=S)NCC(C)C	0.41	i	0.26	0	0.19	nt	nt	nt	nt	nt	nt
COc1ccc(Nc2nnc(SCc3cc(=O)n4ccsc4n3)s2)cc1	-1.3	i	nt	-8	-5.2*	0.011	0.0065	0.03*	0.0036	0.017*	0.012
CCc1ccc(OCCNC(=O)c2ccccc2SCc2ccc(F)cc2)cc1	-0.44	i	-0.9	0	-8.8*	0.0082	0.0065	0.023*	0.0065	0.013*	0.0093
Oc1ccc(NC(=S)N=Nc2c(O)[nH]c3ccccc23)cc1	-0.98	i	0.63	1	-1.7	nt	nt	nt	nt	nt	nt
CCCN1C2CCCC1CC(NC(=O)Nc1cccc(C(C)=O)c1)C2 (stereo unspecified)	0.043	i	nt	15	-0.23	nt	nt	nt	nt	nt	nt
NC(=O)c1cccc(N=Cc2cc(Cl)cc(Cl)c2O)c1	0.29	i	1.3	-2	-0.66	nt	nt	nt	nt	nt	nt
O=Cc1cnc(N2CCOCC2)nc1	1.6	i	0.96	0	0.49	nt	nt	nt	nt	nt	nt

Assay outcomes deposited in PubChem by several laboratories.
